# From ChEMBL document CHEMBL4622869, “Discovery and structure-activity relationships study of positive allosteric modulators of the M3 muscarinic acetylcholine receptor” (Bioorg Med Chem, 2020)
# Numbering of substitutions follows the chain as printed.
# Columns and labels:
# [1] = target: T1, Muscarinic acetylcholine receptor M1 (Homo sapiens) (UniProt P11229); experiment: (§1) Positive allosteric modulation of recombinant human muscarinic acetylcholine receptor M1 expressed in CHOK1 cells assessed as increase in carbachol-induced intracellular calcium flux at 10 uM preincubated for 5 mins followed by carbachol addition by Fluo4-AM dye based FLIPR assay relative to carbachol; type: functional, cell-based; settings: CHO-K1
# T1 sequence (whole entry): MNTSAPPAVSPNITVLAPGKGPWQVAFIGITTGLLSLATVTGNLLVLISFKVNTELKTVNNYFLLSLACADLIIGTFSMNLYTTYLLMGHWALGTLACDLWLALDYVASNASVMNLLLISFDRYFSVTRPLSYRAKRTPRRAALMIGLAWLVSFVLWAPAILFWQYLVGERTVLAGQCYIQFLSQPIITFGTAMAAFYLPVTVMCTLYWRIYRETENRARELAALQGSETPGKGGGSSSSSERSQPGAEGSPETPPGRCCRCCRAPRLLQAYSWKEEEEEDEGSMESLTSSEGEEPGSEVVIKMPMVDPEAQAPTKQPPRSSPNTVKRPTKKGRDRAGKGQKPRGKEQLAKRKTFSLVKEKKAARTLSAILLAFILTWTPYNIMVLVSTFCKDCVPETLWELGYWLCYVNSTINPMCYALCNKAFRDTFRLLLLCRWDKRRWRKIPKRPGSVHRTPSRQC
# Method in brief: (§2)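 CHO-K1 cells stably expressing human or rat M1–M5; M2 and M4 lines also co-express human Gα16. Cells loaded with 3.1 μM Fluo-4 AM in HBSS/20 mM HEPES pH 7.5/BSA/2.5 mM probenecid for ~2 h at room temperature. Test substance at 10 μM final, then carbachol (0.0024 nM–100 μM) ~5 min later; Ca2+ read by FLIPR Tetra. Fold shift = carbachol EC50 without / with test substance, from logistic fits.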
# [2] = AUCinfinity in Crl:CD(SD) rat at 1 mg/kg, po measured up to 24 hrs by LC-MS/MS analysis; type: ADME, organism-based; design: dose 1 mg/kg, time infinity, route oral; settings: in vivo
# Method in brief: (§3)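 Male Crl:CD(SD) rats, 8 weeks old, food deprived (n=4); iv 0.3 mg/kg or po 1 mg/kg in DMF/propylene glycol/water for injection (1/1/8) containing 1 M NaOH (2 equivalents). Plasma sampled to 24 h, assayed by validated LC-MS/MS. Parameters from each animal by noncompartmental analysis, reported as means.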
# [3] = target: Muscarinic acetylcholine receptor M3 (Rattus norvegicus) (UniProt P08483); experiment: Positive allosteric modulation of muscarinic acetylcholine receptor M3 in Sprague-Dawley rat urinary bladder assessed as increase in 8 Hz electrical field stimulation-induced bladder contraction by measuring tension of isolated bladder contraction at 10 uM (reference value: 2.21 +/- 0.26 g)
# Method in brief: (§4)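 Female Sprague-Dawley rats, 9–10 weeks old. Longitudinal bladder strips (~10×2 mm) in Krebs at 37°C, gassed with 95% O2/5% CO2. EFS at 8 Hz, 10 s trains, 0.3 ms pulses, voltage set to give about half-maximal response. Drug added cumulatively at 1, 3 and 10 μM, 10 stimulations per concentration. Contraction = peak minus basal tone, averaged over the last 3 contractions and compared with pre-drug value (n=7).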
# [4] = target: T2, Muscarinic acetylcholine receptor M1 (Rattus norvegicus) (UniProt P08482); experiment: Positive allosteric modulation of recombinant rat muscarinic acetylcholine receptor M1 expressed in CHOK1 cells assessed as increase in carbachol-induced intracellular calcium flux at 10 uM preincubated for 5 mins followed by carbachol addition by Fluo4-AM dye based FLIPR assay relative to carbachol; type: functional, cell-based; settings: CHO-K1; method in brief: as §2
# T2 sequence (whole entry): T1 sequence (whole entry) with A5V, T254S, P309S, R320K, A337G, I413V
# [5] = target: Muscarinic acetylcholine receptor M3 (Rattus norvegicus) (UniProt P08483); experiment: Positive allosteric modulation of muscarinic acetylcholine receptor M3 in Sprague-Dawley rat urinary bladder assessed as increase in 8 Hz electrical field stimulation-induced bladder contraction; method in brief: as §4
# [6] = Oral bioavailability in Crl:CD(SD) rat at 1 mg/kg measured up to 24 hrs by LC-MS/MS analysis; type: ADME, organism-based; settings: in vivo; method in brief: as §3
# [7] = Tmax in Crl:CD(SD) rat at 1 mg/kg, po measured up to 24 hrs by LC-MS/MS analysis; type: ADME, organism-based; settings: in vivo; method in brief: as §3
# [8] = target: T3, Muscarinic acetylcholine receptor M2 (Homo sapiens) (UniProt P08172); experiment: as §1, with “M2” for “M1”, “cells coexpressing G-alpha16” for “cells”, “Fluo4-AM” for “Fluo4-AM dye”; type: functional, cell-based; settings: CHO-K1; method in brief: as §2
# T3 sequence (whole entry): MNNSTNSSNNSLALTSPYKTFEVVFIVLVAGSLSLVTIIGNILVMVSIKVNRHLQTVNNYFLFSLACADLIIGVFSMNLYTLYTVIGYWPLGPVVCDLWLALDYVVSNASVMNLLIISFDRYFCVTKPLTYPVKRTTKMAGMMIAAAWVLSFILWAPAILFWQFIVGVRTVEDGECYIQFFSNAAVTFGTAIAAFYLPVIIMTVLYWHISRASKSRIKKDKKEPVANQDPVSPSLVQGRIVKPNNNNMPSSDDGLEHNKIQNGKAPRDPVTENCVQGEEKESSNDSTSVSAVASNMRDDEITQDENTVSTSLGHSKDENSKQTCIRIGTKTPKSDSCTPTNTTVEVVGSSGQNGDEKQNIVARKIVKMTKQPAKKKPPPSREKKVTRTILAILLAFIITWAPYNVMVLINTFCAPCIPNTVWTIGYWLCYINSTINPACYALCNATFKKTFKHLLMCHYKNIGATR
# [9] = target: Muscarinic acetylcholine receptor M3 (Rattus norvegicus) (UniProt P08483); experiment: Positive allosteric modulation of muscarinic acetylcholine receptor M3 in Sprague-Dawley rat urinary bladder assessed as increase in 8 Hz electrical field stimulation-induced bladder contraction by measuring tension of isolated bladder contraction at 3 uM (reference value: 2.21 +/- 0.26 g); method in brief: as §4
# Chain of Muscarinic acetylcholine receptor M3 (Rattus norvegicus) (P08483 whole entry, looked up): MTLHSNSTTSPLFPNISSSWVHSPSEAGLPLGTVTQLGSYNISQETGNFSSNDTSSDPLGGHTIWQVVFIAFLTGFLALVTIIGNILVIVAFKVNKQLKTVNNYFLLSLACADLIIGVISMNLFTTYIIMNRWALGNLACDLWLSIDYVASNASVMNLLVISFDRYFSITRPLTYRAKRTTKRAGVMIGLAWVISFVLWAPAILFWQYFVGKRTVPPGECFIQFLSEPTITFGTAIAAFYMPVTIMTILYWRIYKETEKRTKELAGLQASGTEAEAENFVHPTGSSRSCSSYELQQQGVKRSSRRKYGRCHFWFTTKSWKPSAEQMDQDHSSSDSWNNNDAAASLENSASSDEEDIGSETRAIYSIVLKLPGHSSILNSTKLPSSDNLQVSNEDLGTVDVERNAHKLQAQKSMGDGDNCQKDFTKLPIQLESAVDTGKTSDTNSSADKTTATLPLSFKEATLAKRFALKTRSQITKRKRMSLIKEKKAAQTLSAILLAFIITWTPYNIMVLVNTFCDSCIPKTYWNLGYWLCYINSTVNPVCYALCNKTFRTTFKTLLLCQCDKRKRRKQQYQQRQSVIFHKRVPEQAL
structure (smiles),measurement,setting,value
CC[C@@H]1CCCN1Cc1sc(NC(=O)c2cnc(N3CCC(C(=O)O)CC3)cn2)nc1-c1ccc(OC)c(C(F)(F)F)c1.Cl.Cl,fold change (FC),[1],2.3
same,AUC(0-inf),[2],209 ng·h/mL
same,Activity,[3],3.49 g
same,fold change (FC),[4],2.1
same,Activity,[5],Dose-dependent effect
same,bioavailability,[6],19%
same,Tmax,[7],18.6 min
same,fold change (FC),[8],1.3
same,Activity,[9],2.79 g
